Measured values pooled from the literature.
Lines come from different studies, so protocols differ.
Effect on: cell growth or viability

SMILES	cell line	test	setting	quantity	value
COc1cccc(Oc2ccccc2NC(=O)CNC(=O)c2cccc3ccccc23)c1	OVCAR-4	SRB	48 h	GI50	776 nM
CCN(CC)CCNC(=O)c1c(C)[nH]c(/C=C2\C(=O)Nc3ccc(F)cc32)c1C	A549	–	30 µM	inhibition	85.7%
NC(=O)c1cc(Cl)ccc1NC(=O)COc1ccccc1	OVCAR-4	–	–	GI50	> 100000 nM
CC(C)C[C@H](NC(=O)[C@H](Cc1ccccc1)NC(=O)c1cnccn1)B(O)O	HCC38	ATP luminescence	–	IC50	9.9 nM
COc1ccc(-c2ccc(-c3ccc(C(=N)N)nc3)s2)cc1Cl	OVCAR-4	SRB	–	GI50	1740 nM
COc1cccc(NC(=O)CN2C(=O)/C(=C/c3cccs3)SC2=S)c1	A549	MTT	10 µM	inhibition	12.4%
O=C1Nc2ccccc2C1=NNc1nnc2n1N=C(c1ccccc1)CS2	OVCAR-4	SRB	10 µM	inhibition	41%
CCOc1ccc(/C=C2\SC(=S)N(CC(=O)Nc3ccccc3)C2=O)cc1	A549	MTT	10 µM	inhibition	48.2%
Cn1nnc2c(C(N)=O)ncn2c1=O	AZ-521	–	–	EC50	173000 nM
COc1cc(-c2ccc(-c3ccc(C(=N)N)nc3)s2)cc(OC)c1OC	OVCAR-4	SRB	–	GI50	2690 nM
COc1cccc(NC(=O)CN2C(=O)/C(=C/c3ccco3)SC2=S)c1	A549	MTT	10 µM	inhibition	13.7%
